Assay results from ChEMBL document CHEMBL1147465, “Nucleic acid-binding ligands identify new mechanisms to inhibit telomerase” (Bioorg Med Chem Lett, 2004).

Experiments:
Tetrahymena thermophila [1] = assay: Inhibition of telomerase after assembly using recombinant Tetraymena thermophilia TR and TERT at 50 uM
Euplotes aediculatus = assay: Inhibition of purified telomerase of Euplotes aediculatus at 50 uM
Summary of the method: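 Endogenous telomerase purified from E. aediculatus, tested in a direct activity assay with inhibitor at 50 µM.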

Tetrahymena thermophila [2] = assay: Inhibition of telomerase before assembly using recombinant Tetraymena thermophilia TR and TERT at 50 uM
[3] = molecular target: Telomerase reverse transcriptase (Homo sapiens) (UniProt O14746); assay: Inhibition of human telomerase before assembly using recombinant hTR and hTERT at 50 uM
Telomerase reverse transcriptase (Homo sapiens), sequence (O14746 whole entry): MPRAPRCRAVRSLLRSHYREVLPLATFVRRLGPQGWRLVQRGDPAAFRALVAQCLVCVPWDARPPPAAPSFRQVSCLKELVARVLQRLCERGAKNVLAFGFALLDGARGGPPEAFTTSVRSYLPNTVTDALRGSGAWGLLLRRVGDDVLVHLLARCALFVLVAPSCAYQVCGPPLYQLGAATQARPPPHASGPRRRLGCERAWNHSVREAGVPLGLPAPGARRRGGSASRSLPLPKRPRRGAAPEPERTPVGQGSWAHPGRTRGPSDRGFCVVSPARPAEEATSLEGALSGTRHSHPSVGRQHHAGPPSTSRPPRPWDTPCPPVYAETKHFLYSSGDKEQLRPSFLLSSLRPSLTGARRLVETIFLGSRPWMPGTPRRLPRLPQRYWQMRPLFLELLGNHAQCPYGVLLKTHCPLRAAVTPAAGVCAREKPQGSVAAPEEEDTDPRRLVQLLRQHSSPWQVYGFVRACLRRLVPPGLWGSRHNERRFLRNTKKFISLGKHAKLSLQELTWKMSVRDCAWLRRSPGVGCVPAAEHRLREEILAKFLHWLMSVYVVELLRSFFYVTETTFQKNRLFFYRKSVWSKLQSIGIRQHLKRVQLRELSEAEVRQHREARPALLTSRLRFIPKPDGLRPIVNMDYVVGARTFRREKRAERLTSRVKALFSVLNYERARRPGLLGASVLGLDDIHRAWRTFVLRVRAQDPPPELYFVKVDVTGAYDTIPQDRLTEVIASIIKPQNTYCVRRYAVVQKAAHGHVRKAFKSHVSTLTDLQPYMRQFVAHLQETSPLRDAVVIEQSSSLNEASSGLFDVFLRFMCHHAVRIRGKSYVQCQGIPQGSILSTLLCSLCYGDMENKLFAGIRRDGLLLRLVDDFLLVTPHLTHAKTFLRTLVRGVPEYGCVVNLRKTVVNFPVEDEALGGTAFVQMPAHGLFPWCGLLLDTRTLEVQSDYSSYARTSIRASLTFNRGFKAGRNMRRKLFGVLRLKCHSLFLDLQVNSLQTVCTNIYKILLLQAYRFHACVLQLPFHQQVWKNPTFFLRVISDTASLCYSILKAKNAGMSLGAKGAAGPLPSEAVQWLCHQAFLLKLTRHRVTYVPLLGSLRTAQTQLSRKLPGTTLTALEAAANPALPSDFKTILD
Summary of the method: (§1)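 Telomerase reconstituted from in vitro transcribed hTR and hTERT translated in vitro in rabbit reticulocyte lysate. Line 2: ligand added to hTR plus hTERT before a 90 min assembly incubation in lysate. Line 1: ligand added to telomerase already assembled in lysate.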

[4] = molecular target: Telomerase reverse transcriptase (Homo sapiens) (UniProt O14746); assay: Inhibition of human telomerase after assembly using recombinant hTR and hTERT at 50 uM; summary of the method: as §1

NCC[C@H](O)C(=O)N[C@@H]1C[C@H](N)[C@@H](O[C@H]2O[C@H](CN)[C@@H](O)[C@H](O)[C@H]2O)[C@H](O)[C@H]1O[C@H]1O[C@H](CO)[C@@H](O)[C@H](N)[C@H]1O
inhibition (Tetrahymena thermophila [1]): 0% | inhibition (Euplotes aediculatus): 0% | inhibition (Tetrahymena thermophila [2]): 0% | inhibition [3]: 25%

Cn1cc(NC(=O)c2cc(NC(=O)c3cc(NC=O)cn3C)cn2C)cc1C(=O)NCCC(=N)N
inhibition (Tetrahymena thermophila [1]): 0% | inhibition (Euplotes aediculatus): 75% | inhibition (Tetrahymena thermophila [2]): 0% | inhibition [3]: 10%

CN[C@@H]1[C@@H](O[C@H]2O[C@H](CO)[C@@H](N)[C@H](O)[C@H]2O)OC2C[C@@H](N)[C@@H](O[C@H]3[C@H](O)[C@@H](O)[C@H](N)C[C@@H]3N)OC2[C@@H]1O (some centres undefined)
inhibition (Tetrahymena thermophila [1]): 0% | inhibition (Euplotes aediculatus): 0% | inhibition (Tetrahymena thermophila [2]): 0% | inhibition [3]: 30%

CCN(CC)CCCC(C)Nc1c2ccc(Cl)cc2nc2ccc(OC)cc12 (centres undefined)
inhibition (Tetrahymena thermophila [1]): 80% | inhibition (Euplotes aediculatus): 75% | inhibition (Tetrahymena thermophila [2]): 93% | inhibition [4]: 50% | inhibition [3]: 82%

NC[C@@H]1O[C@H](O[C@H]2[C@@H](O)[C@H](O[C@@H]3[C@@H](O)[C@H](N)C[C@H](N)[C@H]3O[C@H]3O[C@H](CO)[C@@H](O)C[C@H]3N)O[C@@H]2CO)[C@H](N)[C@@H](O)[C@@H]1O[C@H]1O[C@H](CO)[C@@H](O)[C@H](O)[C@@H]1O
inhibition (Tetrahymena thermophila [1]): 0% | inhibition (Euplotes aediculatus): 10% | inhibition (Tetrahymena thermophila [2]): 0% | inhibition [4]: 12% | inhibition [3]: 50%

CN[C@@H]1C[C@H](N)[C@@H](O)[C@H](O[C@H]2O[C@H](CO)[C@H](O)[C@@H]3O[C@@]4(O[C@@H]23)O[C@H]([C@H](N)CO)[C@H](O)[C@H](O)[C@H]4O)[C@H]1O
inhibition (Tetrahymena thermophila [1]): 0% | inhibition (Euplotes aediculatus): 0% | inhibition (Tetrahymena thermophila [2]): 0% | inhibition [3]: 0%

GENTAMICIN
inhibition (Tetrahymena thermophila [1]): 0% | inhibition (Euplotes aediculatus): 0% | inhibition (Tetrahymena thermophila [2]): 0% | inhibition [4]: 19% | inhibition [3]: 64%

NC[C@@H]1O[C@H](O[C@H]2[C@@H](O)[C@H](O[C@@H]3[C@@H](O)[C@H](N)C[C@H](N)[C@H]3O[C@H]3O[C@H](CO)[C@@H](O)[C@H](O)[C@H]3N)O[C@@H]2CO)[C@H](N)[C@@H](O)[C@@H]1O
inhibition (Tetrahymena thermophila [1]): 0% | inhibition (Euplotes aediculatus): 0% | inhibition (Tetrahymena thermophila [2]): 0% | inhibition [4]: 29% | inhibition [3]: 60%

N=C(N)c1ccc(-c2cc3ccc(C(=N)N)cc3[nH]2)cc1
inhibition (Tetrahymena thermophila [1]): 70% | inhibition (Euplotes aediculatus): 0% | inhibition (Tetrahymena thermophila [2]): 70% | inhibition [4]: 72% | inhibition [3]: 90%

CN(C)[C@@H]1C(O)=C(C(N)=O)C(=O)[C@@]2(O)C(O)=C3C(=O)c4c(O)cccc4[C@@](C)(O)[C@H]3C[C@@H]12
inhibition (Tetrahymena thermophila [1]): 0% | inhibition (Euplotes aediculatus): 0% | inhibition (Tetrahymena thermophila [2]): 0% | inhibition [3]: 10%

Nc1ccc2cc3ccc(N)cc3nc2c1
inhibition (Tetrahymena thermophila [1]): 90% | inhibition (Euplotes aediculatus): 52% | inhibition (Tetrahymena thermophila [2]): 90% | inhibition [4]: 90% | inhibition [3]: 95%

CN1CCN(c2ccc3[nH]c(-c4ccc5[nH]c(-c6ccc(O)cc6)nc5c4)nc3c2)CC1
inhibition (Tetrahymena thermophila [1]): 15% | inhibition (Euplotes aediculatus): 86% | inhibition (Tetrahymena thermophila [2]): 50% | inhibition [4]: 34% | inhibition [3]: 81%

CN[C@@H]1[C@H](O)[C@H](NC)[C@H]2O[C@@]3(O)C(=O)C[C@@H](C)O[C@H]3O[C@@H]2[C@H]1O
inhibition (Tetrahymena thermophila [1]): 0% | inhibition (Euplotes aediculatus): 0% | inhibition (Tetrahymena thermophila [2]): 0% | inhibition [3]: 0%
